Source: ChEMBL document CHEMBL1156886, “Exploring epidermal growth factor receptor (EGFR) inhibitor features: the role of fused dioxygenated rings on the quinazoline scaffold” (J Med Chem, 2010)
Activity calls are given as the source filed them. The rule behind the calls is not given here.

Experiments:
Assay type in all cases: functional, cell-based
[1] = system: A-431; assay: Cytotoxicity against human A431 cells after 72 hrs by MTT assay; settings: A-431, 72 h
Outline: (§1)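 MTT proliferation assay after 72 h continuous compound exposure in A431 (EGFR-overexpressing) and NIH3T3 (not expressing EGFR) cells. Highest concentration tested 10 μM, limited by precipitation in culture medium. IC50 not derived when inhibition stayed below 50% at 10 μM. Values are mean ± SD of at least three independent experiments.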

[2] = system: NIH3T3; assay: Cytotoxicity against mouse NIH/3T3 cells after 72 hrs by MTT assay; settings: NIH3T3, 72 h; outline: as §1
[3] = system: A-431; assay: Antiproliferative activity against human A431 cells assessed as cell growth at 10 uM pretreated for 24 hrs measured after 68 hrs of drug removel by MTT assay
[4] = system: A-431; assay: Antiproliferative activity against exogenous EGF-induced human A431 cell growth at 0.1 uM pretreated for 24 hrs measured after 72 hrs of drug removel by MTT assay

Compound: Fc1ccc(Nc2ncnc3cc4c(cc23)OCCO4)cc1Cl
- IC50 [1]: > 10 µM

Compound: FC(F)(F)c1cccc(Nc2ncnc3cc4c(cc23)OCO4)c1
- IC50 [1]: 8.46 µM
- IC50 [2]: > 10 µM
- Activity [3]: Active

Compound: Fc1ccc(Nc2ncnc3cc4c(cc23)OCO4)cc1Cl
- IC50 [1]: > 10 µM

Compound: Cc1cccc(Nc2ncnc3cc4c(cc23)OCCCO4)c1
- IC50 [1]: 6.29 µM
- IC50 [2]: > 10 µM
- Activity [3]: Active

Compound: Cc1cccc(Nc2ncnc3cc4c(cc23)OCCO4)c1
- IC50 [1]: 0.67 µM
- IC50 [2]: 5.8 µM
- Activity [3]: Active

Compound: Cc1cccc(Nc2ncnc3cc4c(cc23)OCO4)c1
- IC50 [1]: 6.69 µM
- IC50 [2]: > 10 µM
- Activity [3]: Active

Compound: Fc1cc(Br)ccc1Nc1ncnc2cc3c(cc12)OCCCO3
- IC50 [1]: > 10 µM

Compound: Brc1cccc(Nc2ncnc3cc4c(cc23)OCO4)c1
- IC50 [1]: 7.16 µM
- IC50 [2]: > 10 µM
- Activity [3]: Active

Compound: Brc1cccc(Nc2ncnc3cc4c(cc23)OCCO4)c1
- IC50 [1]: 0.75 µM
- IC50 [2]: > 10 µM
- Activity [3]: Active

Compound: Fc1ccc(Nc2ncnc3cc4c(cc23)OCCCO4)cc1Cl
- IC50 [1]: 7.13 µM
- IC50 [2]: > 10 µM
- Activity [3]: Active

Compound: Fc1cc(Br)ccc1Nc1ncnc2cc3c(cc12)OCCO3
- IC50 [1]: 6.28 µM
- IC50 [2]: 5.4 µM
- Activity [3]: Active

Compound: FC(F)(F)c1cccc(Nc2ncnc3cc4c(cc23)OCCO4)c1
- IC50 [1]: 0.77 µM
- IC50 [2]: 7.1 µM
- Activity [3]: Active

Compound: Brc1cccc(Nc2ncnc3cc4c(cc23)OCCCO4)c1
- IC50 [1]: 8.17 µM
- IC50 [2]: > 10 µM
- Activity [3]: Active

Compound: FC(F)(F)c1cccc(Nc2ncnc3cc4c(cc23)OCCCO4)c1
- IC50 [1]: 4.73 µM
- IC50 [2]: > 10 µM
- Activity [3]: Active

Compound: Fc1cc(Br)ccc1Nc1ncnc2cc3c(cc12)OCO3
- IC50 [1]: > 10 µM

Compound: COc1cc2ncnc(Nc3cccc(Br)c3)c2cc1OC
- Activity [4]: inactive
- IC50 [2]: > 10 µM
- Activity [3]: Active
